Experimental data from ChEMBL document CHEMBL4118248, “Small Molecule Proprotein Convertase Subtilisin/Kexin Type 9 (PCSK9) Inhibitors: Hit to Lead Optimization of Systemic Agents” (J Med Chem, 2018).

Key:
[1] = Lipophilicity, log D of the compound by shake flask method; type: physicochemical; settings: octanol/water
Summary of the method: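 LogD measured by the shake-flask method.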

IEC-6 = assay: Cytotoxicity against rat IEC-6 cells assessed as reduction in cell viability after 3 days by CellTiter-Glo assay; type: cell-based; settings: IEC-6, 72 h
Summary of the method: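 Rat intestinal epithelial IEC-6 cells; viability read by CellTiter-Glo ATP luminescence.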

[2] = Intrinsic clearance in rat liver microsomes; type: ADME, microsome; settings: read-out: CLH
80S Ribosome [3] = assay: Binding affinity to 80S ribosome in human HuH7 cells harboring pCMV-truncated human PCSK9 (1 to 152 residues)-proLuc assessed as inhibition of PCSK9 mRNA translation after overnight incubation by luciferase reporter gene assay; type: cell-based; settings: huh-7
Summary of the method: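 Huh7 cells stably carry human PCSK9 prodomain (aa 1-152) fused to firefly luciferase (aa 2-550) in pcDNA3.1, kept under 900 µg/mL Geneticin. Plated 10,000/well in phenol red-free DMEM/10% FBS and left 4 h, then compound added (top final 20 µM, 0.5% DMSO). Incubated overnight at 37 °C, luminescence read with SteadyGlo.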

[4] = Permeability from apical to basolateral side in MDCK cells harboring MDR1; type: ADME, cell-based, Canis lupus familiaris; settings: dog, read-out: permeability
Summary of the method: (§1)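 Bidirectional permeability across MDR1-transfected MDCK monolayers, apical-to-basolateral and basolateral-to-apical; Papp reported in 10^-6 cm/s.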

[5] = Permeability from basolateral to apical side in MDCK cells harboring MDR1; type: ADME, cell-based, Canis lupus familiaris; settings: dog, read-out: permeability; summary of the method: as §1
Cytochrome P450 1A2 = target: T1, Cytochrome P450 1A2 (Homo sapiens, UniProt P05177); assay: Inhibition of CYP1A2 (unknown origin); type: ADME
T1 sequence (P05177 whole entry): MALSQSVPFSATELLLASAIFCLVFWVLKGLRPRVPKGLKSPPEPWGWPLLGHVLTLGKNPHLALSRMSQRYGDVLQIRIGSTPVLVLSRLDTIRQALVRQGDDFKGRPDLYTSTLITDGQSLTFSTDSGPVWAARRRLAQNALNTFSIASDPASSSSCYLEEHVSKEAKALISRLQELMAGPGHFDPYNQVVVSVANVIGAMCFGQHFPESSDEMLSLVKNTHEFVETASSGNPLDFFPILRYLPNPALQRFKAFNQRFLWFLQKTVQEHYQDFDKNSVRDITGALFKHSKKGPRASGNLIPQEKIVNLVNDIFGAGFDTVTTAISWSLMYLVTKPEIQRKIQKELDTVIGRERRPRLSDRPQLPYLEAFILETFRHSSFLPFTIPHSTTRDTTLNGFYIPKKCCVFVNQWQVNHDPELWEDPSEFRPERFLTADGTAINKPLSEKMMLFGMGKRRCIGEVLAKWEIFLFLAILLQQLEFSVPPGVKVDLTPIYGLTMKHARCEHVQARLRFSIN
Summary of the method: (§2)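 Inhibition of CYP1A2, 2D6, 2C9 and 3A4 reported as IC50, or as percent inhibition at 3 µM.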

Cytochrome P450 2C9 = Cytochrome P450 2C9 (Homo sapiens, UniProt P11712); assay: Inhibition of CYP2C9 (unknown origin); type: ADME; summary of the method: as §2
Chain of Cytochrome P450 2C9 (P11712 whole entry): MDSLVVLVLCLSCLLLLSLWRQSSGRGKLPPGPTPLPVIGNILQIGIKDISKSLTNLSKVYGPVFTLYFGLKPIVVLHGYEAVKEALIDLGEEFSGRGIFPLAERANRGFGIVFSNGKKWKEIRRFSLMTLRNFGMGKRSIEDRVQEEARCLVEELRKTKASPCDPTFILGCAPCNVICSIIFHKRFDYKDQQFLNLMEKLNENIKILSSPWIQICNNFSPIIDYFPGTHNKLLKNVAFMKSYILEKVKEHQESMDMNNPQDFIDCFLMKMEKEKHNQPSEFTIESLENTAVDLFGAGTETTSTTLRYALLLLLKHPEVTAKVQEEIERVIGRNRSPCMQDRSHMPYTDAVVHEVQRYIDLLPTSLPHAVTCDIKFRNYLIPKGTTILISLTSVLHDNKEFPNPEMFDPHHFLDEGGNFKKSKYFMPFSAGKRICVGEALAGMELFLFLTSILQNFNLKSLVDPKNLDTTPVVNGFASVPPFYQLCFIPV

Cytochrome P450 3A4 = Cytochrome P450 3A4 (Homo sapiens, UniProt P08684); assay: Inhibition of CYP3A4 (unknown origin); type: ADME; summary of the method: as §2
Chain of Cytochrome P450 3A4 (P08684 whole entry): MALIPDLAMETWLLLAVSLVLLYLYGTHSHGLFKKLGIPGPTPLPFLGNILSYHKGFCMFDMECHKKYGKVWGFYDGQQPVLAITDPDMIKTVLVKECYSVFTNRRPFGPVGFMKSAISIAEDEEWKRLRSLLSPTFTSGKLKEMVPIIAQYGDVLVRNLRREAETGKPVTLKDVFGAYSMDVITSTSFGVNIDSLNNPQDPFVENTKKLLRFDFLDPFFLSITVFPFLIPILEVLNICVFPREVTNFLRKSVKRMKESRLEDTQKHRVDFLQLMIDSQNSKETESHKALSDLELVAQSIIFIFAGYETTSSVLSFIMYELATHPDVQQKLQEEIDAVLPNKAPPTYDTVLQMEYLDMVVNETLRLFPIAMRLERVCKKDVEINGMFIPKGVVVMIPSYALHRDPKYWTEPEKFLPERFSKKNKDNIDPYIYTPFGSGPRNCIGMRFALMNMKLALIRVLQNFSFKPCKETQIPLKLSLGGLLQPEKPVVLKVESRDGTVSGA

[6] = Fraction unbound in rat plasma; type: ADME, cell-free
Summary of the method: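 Unbound fraction measured in rat plasma.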

80S Ribosome [7] = assay: Binding affinity to 80S ribosome in human HuH7 cells assessed as inhibition of PCSK9 mRNA translation after overnight incubation by ELISA; type: cell-based; settings: huh-7
Summary of the method: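 Huh7 cells kept in high-glucose DMEM, 10% BSA-free FBS, 2 mM L-glutamine, pen/strep at 37 °C, 5% CO2. Plated 7,500/well with compound or vehicle and incubated overnight (16-20 h). Secreted PCSK9 in the medium read by AlphaLISA: two antibodies to different mature-PCSK9 epitopes, biotinylated antibody 3 nM final, acceptor beads 10 µg/mL, 0.5 h rt; streptavidin donor beads 40 µg/mL, 1 h rt.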

[8] = Cytotoxicity against human CD34-positive hematopoietic progenitor cells assessed as reduction in cell viability after 72 hrs by CellTiter-Glo assay; type: cell-based
Rattus norvegicus [9] = assay: Reduction in total cholesterol level in Crl:CD(SD) rat at 50 mg/kg/day, po daily via gavage for 14 days measured on day 15 post last dose relative to control; type: functional; set-up: scale not given: the % may be the effect or the level left
Rattus norvegicus [10] = assay: Toxicity in Crl:CD(SD) rat assessed as decrease in hematocrit and hemoglobin level at 50 mg/kg/day, po daily via gavage for 14 days measured on day 15 post last dose relative to control; type: organism-based; set-up: scale not given: the % may be the effect or the level left; settings: in vivo, 336 h
Rattus norvegicus [11] = assay: Toxicity in Crl:CD(SD) rat assessed as decrease in absolute maturing erythroid cells at 50 mg/kg/day, po daily via gavage for 14 days measured on day 15 post last dose relative to control; type: organism-based; set-up: scale not given: the % may be the effect or the level left; settings: in vivo, 336 h
Rattus norvegicus [12] = assay: Toxicity in Crl:CD(SD) rat assessed as decrease in proliferating erythroid cells at 50 mg/kg/day, po daily via gavage for 14 days measured on day 15 post last dose relative to control; type: organism-based; set-up: scale not given: the % may be the effect or the level left; settings: in vivo, 336 h
Rattus norvegicus [13] = assay: Toxicity in Crl:CD(SD) rat assessed as decrease in total erythroid cells at 50 mg/kg/day, po daily via gavage for 14 days measured on day 15 post last dose relative to control; type: organism-based; set-up: scale not given: the % may be the effect or the level left; settings: in vivo, 336 h
Rattus norvegicus [14] = assay: Toxicity in Crl:CD(SD) rat assessed as decrease in WBC at 50 mg/kg/day, po daily via gavage for 14 days measured on day 15 post last dose relative to control; type: organism-based; set-up: scale not given: the % may be the effect or the level left; settings: in vivo, 336 h
Rattus norvegicus [15] = assay: Toxicity in Crl:CD(SD) rat assessed as decrease in lymphocytes at 50 mg/kg/day, po daily via gavage for 14 days measured on day 15 post last dose relative to control; type: organism-based; set-up: scale not given: the % may be the effect or the level left; settings: in vivo, 336 h
Rattus norvegicus [16] = assay: Toxicity in Crl:CD(SD) rat assessed as decrease in monocytes at 50 mg/kg/day, po daily via gavage for 14 days measured on day 15 post last dose relative to control; type: organism-based; set-up: scale not given: the % may be the effect or the level left; settings: in vivo, 336 h
Rattus norvegicus [17] = assay: Toxicity in Crl:CD(SD) rat assessed as decrease in eosinophils at 50 mg/kg/day, po daily via gavage for 14 days measured on day 15 post last dose relative to control; type: organism-based; set-up: scale not given: the % may be the effect or the level left; settings: in vivo, 336 h
Rattus norvegicus [18] = assay: Toxicity in Crl:CD(SD) rat assessed as decrease in basophils at 50 mg/kg/day, po daily via gavage for 14 days measured on day 15 post last dose relative to control; type: organism-based; set-up: scale not given: the % may be the effect or the level left; settings: in vivo, 336 h
Rattus norvegicus [19] = assay: Toxicity in Crl:CD(SD) rat assessed as decrease in total T cells at 50 mg/kg/day, po daily via gavage for 14 days measured on day 15 post last dose relative to control; type: organism-based; set-up: scale not given: the % may be the effect or the level left; settings: in vivo, 336 h
Rattus norvegicus [20] = assay: Toxicity in Crl:CD(SD) rat assessed as decrease in helper T cells at 50 mg/kg/day, po daily via gavage for 14 days measured on day 15 post last dose relative to control; type: organism-based; set-up: scale not given: the % may be the effect or the level left; settings: in vivo, 336 h
Rattus norvegicus [21] = assay: Toxicity in Crl:CD(SD) rat assessed as decrease in cytotoxic T cells at 50 mg/kg/day, po daily via gavage for 14 days measured on day 15 post last dose relative to control; type: organism-based; set-up: scale not given: the % may be the effect or the level left; settings: in vivo, 336 h
Rattus norvegicus [22] = assay: Toxicity in Crl:CD(SD) rat assessed as decrease in B cells at 50 mg/kg/day, po daily via gavage for 14 days measured on day 15 post last dose relative to control; type: organism-based; set-up: scale not given: the % may be the effect or the level left; settings: in vivo, 336 h
[23] = Total plasma concentration in Crl:CD(SD) rat at 15 mg/kg/day, po daily via gavage for 14 days measured on day 14 post last dose up to 24 hrs; type: ADME, organism-based; settings: in vivo

O=C(c1ccc(-n2nnc3cccnc32)cc1)N(c1ncccc1Cl)[C@@H]1CCCNC1
logD [1]: 0.8 | IC50 (IEC-6): > 20000 nM | microsomal CLint [2]: 18.2 µL/min/mg | IC50 (80S Ribosome [3]): 380 nM | Papp A→B [4]: 1.5 ×10⁻⁶ cm/s | Papp B→A [5]: 20.6 ×10⁻⁶ cm/s | IC50 (Cytochrome P450 1A2): > 30000 nM | IC50 (Cytochrome P450 2C9): > 30000 nM | IC50 (Cytochrome P450 3A4): > 30000 nM | fraction unbound [6]: 0.2 | IC50 (80S Ribosome [7]): 820 nM | IC50 [8]: 2700 nM | Activity (Rattus norvegicus [9]): 30% | Activity (Rattus norvegicus [10]): 9 to 10% | Activity (Rattus norvegicus [11]): 48% | Activity (Rattus norvegicus [12]): 32.9% | Activity (Rattus norvegicus [13]): 46% | Activity (Rattus norvegicus [14]): 52% | Activity (Rattus norvegicus [15]): 54% | Activity (Rattus norvegicus [16]): 63% | Activity (Rattus norvegicus [17]): 54% | Activity (Rattus norvegicus [18]): 100% | Activity (Rattus norvegicus [19]): 54% | Activity (Rattus norvegicus [20]): 54% | Activity (Rattus norvegicus [21]): 54.5% | Activity (Rattus norvegicus [22]): 58% | concentration [23]: 2420 nM
